Measurements from different studies.
Compare with care: the assays were run in different laboratories.
Target: Casein kinase I isoform gamma-2 (CSNK1G2, Homo sapiens, UniProt P78368)

CC(C)(C)c1cc(C=C(C#N)C#N)cc(Br)c1O — remaining activity (enzyme activity, inhibitor; 0.5 µM): 100%
COc1ncccc1-c1cnn2ccc(N3CCN(C(=O)OC(C)C)CC3)nc12 — remaining binding (binding, competition with immobilised ligand; 1 µM): 100%
Cn1cc(-c2cc(F)cc(N3CCn4c(cc5c4CCCC5)C3=O)c2CO)cc(Nc2ccc(N3CCN(C4COC4)CC3)cn2)c1=O — inhibition (enzyme activity, inhibitor; 0.1 µM): 7%
Nc1ncc(-c2nc(N3CCOCC3)nc(N3CCOCC3)n2)c(C(F)F)n1 — remaining binding (binding, competition with immobilised ligand; 10 µM): 85%
COc1cc(Nc2ncc(F)c(Nc3ccc4c(n3)NC(=O)C(C)(C)O4)n2)cc(OC)c1OC — inhibition (binding, competition with immobilised ligand; 10 µM): 0%
Cn1cncc1[C@@](O)(COc1ccc(C#N)cc1-c1ccc(OC(F)(F)F)cc1)c1ccc(C#N)cc1 — remaining binding (cell-free assay, competition with immobilised ligand; 1 µM): 64%
O=c1[nH]c2ccccc2n1C1CCN(Cc2ccc(-c3[nH]c4cc5ncnc5cc4nc3-c3ccccc3)cc2)CC1 — remaining signal (cell-free assay; 0.5 µM): 101%
Cn1cc(-c2cccc(N3CCc4c(sc5c4CC(C)(C)C5)C3=O)c2CO)cc(Nc2ccncn2)c1=O — inhibition (enzyme activity, inhibitor; 1 µM): 6%
Cc1nn(C)cc1-c1nc2c(N3CCN(Cc4ccc(Cl)cc4)CC3)c(Cl)cnc2[nH]1 — remaining binding (binding, competition with immobilised ligand; 1 µM): 96%
